Assay results published in ChEMBL document CHEMBL4359913, “Identification and characterization of benzo[d]oxazol-2(3H)-one derivatives as the first potent and selective small-molecule inhibitors of chromodomain protein CDYL” (Eur J Med Chem, 2019).
Calls of active or inactive are those of the source. The calls are words filed in the database; no cut-off is given here.

Columns and labels:
[1] = target: T1, Chromodomain Y-like protein (Homo sapiens, UniProt Q9Y232); assay: Binding affinity to recombinant human N-terminal GST-tagged CDYL (1 to 60 residues) expressed in Escherichia coli […] by SPR analysis
T1 sequence (Q9Y232 whole entry): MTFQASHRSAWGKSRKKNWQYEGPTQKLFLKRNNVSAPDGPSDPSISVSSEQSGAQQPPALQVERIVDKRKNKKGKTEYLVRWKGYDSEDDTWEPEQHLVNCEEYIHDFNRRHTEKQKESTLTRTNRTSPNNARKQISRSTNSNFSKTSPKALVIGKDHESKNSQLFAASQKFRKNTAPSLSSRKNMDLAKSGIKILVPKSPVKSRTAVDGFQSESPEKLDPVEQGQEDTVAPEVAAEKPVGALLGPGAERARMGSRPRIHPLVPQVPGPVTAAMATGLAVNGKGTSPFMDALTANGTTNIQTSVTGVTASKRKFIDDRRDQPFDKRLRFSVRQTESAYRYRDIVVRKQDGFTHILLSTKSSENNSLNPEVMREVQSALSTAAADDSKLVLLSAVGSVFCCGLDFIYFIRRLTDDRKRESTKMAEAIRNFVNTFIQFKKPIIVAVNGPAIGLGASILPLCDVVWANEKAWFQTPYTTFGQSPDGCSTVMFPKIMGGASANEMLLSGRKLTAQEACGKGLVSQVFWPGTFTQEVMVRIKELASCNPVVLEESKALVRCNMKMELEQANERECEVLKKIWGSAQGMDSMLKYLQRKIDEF
Procedure, shortened: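 GST-tagged chromodomain expressed in E. coli BL21 with 0.2 mM IPTG at 28 °C for 6 h. Purified on GSTrap, tag removed with PreScission protease. Amine-coupled to CM5 chip at pH 4.0–4.5 (5000–10000 RU). Compound run as a 1.5- or 2-fold series from 100 µM in PBSP with 5% DMSO, 25 °C, 30 µL/min, 60 s association and 60 s dissociation.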

[2] = target: T2, Chromodomain Y-like protein (Homo sapiens) (UniProt Q9Y232); assay: Inhibition of CDYL in human SH-SY5Y cells assessed as increase in VGF mRNA expression incubated for 24 hrs by RT-qPCR analysis; type: cell-based
T2 sequence (whole entry): T1 sequence (Q9Y232 whole entry)
Procedure, shortened: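 SH-SY5Y or HEK-293T cells grown in DMEM with 10% FBS and treated with compound for 24 h. mRNA quantified by SYBR green RT-qPCR after DNase treatment, 2^-ΔΔCt method with GAPDH as reference, relative to DMSO. Mean ± S.E.M. of triplicate experiments, Student's t-test.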

[3] = target: T2, Chromodomain Y-like protein (Homo sapiens); assay: Inhibition of CDYL in human SH-SY5Y cells assessed as decrease in enrichment of H3K27me3 at BDNF promoter site at 150 uM incubated for 24 hrs by ChIP-qPCR analysis; type: cell-based
Procedure, shortened: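 About 1×10^7 SH-SY5Y cells given 150 µM compound or DMSO for 24 h, fixed in 1% formaldehyde for 10 min. Chromatin immunoprecipitated overnight-style (12 h, 4 °C) with CDYL or H3K27me3 antibody, captured on Protein A/G beads, washed, decrosslinked at 65 °C. Promoter DNA quantified by qPCR, mean ± S.E.M. of triplicate experiments, Student's t-test.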

**Q.** For `O=C(Cn1c(=O)oc2ccccc21)N1CCC(N2CCCC2)CC1`, which Kd [1] is on record?
**A.** The Kd was 500 nM.

**Q.** And the Activity [2]?
**A.** The Activity was “Dose-dependent effect”.

**Q.** And the inhibition [3]?
**A.** Its inhibition is “Active”.
